Test results reported in ChEMBL document CHEMBL1145212, “Fluorinated diaryl sulfides as serotonin transporter ligands: synthesis, structure-activity relationship study, and in vivo evaluation of fluorine-18-labeled compounds as PET imaging agents” (J Med Chem, 2005).

Columns and labels:
Details in all cases: tested as the 18F-labelled form
[1] = target: Sodium-dependent serotonin transporter (Rattus norvegicus) (UniProt P31652); test: Specific binding of [18F]AFA in rat striatum after GBR-12935 treatment; n=3; assay type: functional, tissue-based
Sequence of Sodium-dependent serotonin transporter (Rattus norvegicus) (P31652 whole entry): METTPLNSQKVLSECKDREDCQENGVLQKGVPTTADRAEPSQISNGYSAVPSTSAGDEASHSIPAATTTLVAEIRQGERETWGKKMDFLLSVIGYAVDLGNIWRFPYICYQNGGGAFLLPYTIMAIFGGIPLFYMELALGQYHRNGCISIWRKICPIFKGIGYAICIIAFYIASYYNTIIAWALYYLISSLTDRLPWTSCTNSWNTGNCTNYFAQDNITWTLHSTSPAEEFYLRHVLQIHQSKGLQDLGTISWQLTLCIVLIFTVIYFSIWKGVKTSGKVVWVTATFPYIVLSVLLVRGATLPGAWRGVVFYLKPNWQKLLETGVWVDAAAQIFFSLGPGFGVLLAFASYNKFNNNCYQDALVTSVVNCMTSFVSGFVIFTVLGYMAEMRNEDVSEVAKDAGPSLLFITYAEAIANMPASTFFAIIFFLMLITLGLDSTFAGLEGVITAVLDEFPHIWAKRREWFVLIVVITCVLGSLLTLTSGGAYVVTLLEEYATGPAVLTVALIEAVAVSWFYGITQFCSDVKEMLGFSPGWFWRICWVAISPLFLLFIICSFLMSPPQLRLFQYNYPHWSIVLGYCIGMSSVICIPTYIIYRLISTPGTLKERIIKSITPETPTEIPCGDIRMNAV
How it was run: (§1)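 Rats, three per group, were pretreated iv with blocker at 2 mg/kg in saline, or with saline as control, 10–15 min before tail-vein F-18 radioligand (about 20 µCi). Killed at 60 min and regional %ID/g determined. Specific binding = (region activity − cerebellum activity)/cerebellum activity; mean ± SD.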

[2] = target: Sodium-dependent serotonin transporter (Rattus norvegicus) (UniProt P31652); test: Specific binding of [18F]AFA in rat thalamus after GBR-12935 treatment; n=3; assay type: functional, tissue-based; how it was run: as §1
[3] = target: Sodium-dependent serotonin transporter (Rattus norvegicus) (UniProt P31652); test: Specific binding of [18F]-AFA in rat striatum after citalopram treatment; n=3; assay type: functional, tissue-based; how it was run: as §1
[4] = target: Sodium-dependent serotonin transporter (Rattus norvegicus) (UniProt P31652); test: Specific binding of [18F]-AFA in rat striatum after nisoxetine treatment; n=3; assay type: functional, tissue-based; how it was run: as §1
[5] = target: Sodium-dependent serotonin transporter (Rattus norvegicus) (UniProt P31652); test: Specific binding of [18F]AFA in rat thalamus after citalopram treatment; n=3; assay type: functional, tissue-based; how it was run: as §1
[6] = target: Sodium-dependent serotonin transporter (Rattus norvegicus) (UniProt P31652); test: Specific binding of [18F]AFA in rat thalamus after nisoxetine treatment; n=3; assay type: functional, tissue-based; how it was run: as §1
[7] = target: Sodium-dependent serotonin transporter (Rattus norvegicus) (UniProt P31652); test: Specific binding of [18F]AFA in rat hippocampus after GBR-12935 treatment; n=3; assay type: functional, tissue-based; how it was run: as §1
[8] = target: Sodium-dependent serotonin transporter (Rattus norvegicus) (UniProt P31652); test: Specific binding of [18F]AFA in rat hypothalamus after GBR-12935 treatment; n=3; assay type: functional, tissue-based; how it was run: as §1
[9] = target: Sodium-dependent serotonin transporter (Rattus norvegicus) (UniProt P31652); test: Specific binding of [18F]AFA in rat hippocampus after citalopram treatment; n=3; assay type: functional, tissue-based; how it was run: as §1
[10] = target: Sodium-dependent serotonin transporter (Rattus norvegicus) (UniProt P31652); test: Specific binding of [18F]AFA in rat hippocampus after nisoxetine treatment; n=3; assay type: functional, tissue-based; how it was run: as §1
[11] = target: Sodium-dependent serotonin transporter (Rattus norvegicus) (UniProt P31652); test: Specific binding of [18F]AFA in rat frontal cortex after GBR-12935 treatment; n=3; assay type: functional, tissue-based; how it was run: as §1
[12] = target: Sodium-dependent serotonin transporter (Rattus norvegicus) (UniProt P31652); test: Specific binding of [18F]AFA in rat hypothalamus after citalopram treatment; n=3; assay type: functional, tissue-based; how it was run: as §1
[13] = target: Sodium-dependent serotonin transporter (Rattus norvegicus) (UniProt P31652); test: Specific binding of [18F]AFA in rat hypothalamus after nisoxetine treatment; n=3; assay type: functional, tissue-based; how it was run: as §1
[14] = target: Sodium-dependent serotonin transporter (Rattus norvegicus) (UniProt P31652); test: Specific binding of [18F]AFA in rat frontal cortex after citalopram treatment; n=3; assay type: functional, tissue-based; how it was run: as §1
[15] = target: Sodium-dependent serotonin transporter (Rattus norvegicus) (UniProt P31652); test: Specific binding of [18F]AFA in rat frontal cortex after nisoxetine treatment; n=3; assay type: functional, tissue-based; how it was run: as §1
[16] = target: Sodium-dependent serotonin transporter (Rattus norvegicus) (UniProt P31652); test: Specific binding in rat hypothalamus at 10 min postinjection in vivo; assay type: functional, organism-based
How it was run: (§2)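 Male Sprague-Dawley rats, n=3 per time point, received about 20 µCi of F-18 radioligand in saline iv by tail vein and were killed at 10–120 min. %ID/g was measured with decay and tail-residual correction. Hypothalamic specific binding = (%ID/g hypothalamus − %ID/g cerebellum)/%ID/g cerebellum; mean ± SD.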

[17] = target: Sodium-dependent serotonin transporter (Rattus norvegicus) (UniProt P31652); test: Specific binding in rat hypothalamus at 30 min postinjection in vivo; assay type: functional, organism-based; how it was run: as §2
[18] = target: Sodium-dependent serotonin transporter (Rattus norvegicus) (UniProt P31652); test: Specific binding in rat hypothalamus at 60 min postinjection in vivo; assay type: functional, organism-based; how it was run: as §2
[19] = target: Sodium-dependent serotonin transporter (Rattus norvegicus) (UniProt P31652); test: Specific binding in rat hypothalamus at 90 min postinjection in vivo; assay type: functional, organism-based; how it was run: as §2
[20] = target: Sodium-dependent serotonin transporter (Rattus norvegicus) (UniProt P31652); test: Specific binding in rat hypothalamus at 120 min postinjection in vivo; assay type: functional, organism-based; how it was run: as §2
[21] = species: Rattus norvegicus; test: Regional uptake of [18F]AFA in blood of rat pretreated with compound 7f; n=3; assay type: functional, organism-based
[22] = species: Rattus norvegicus; test: Regional uptake of [18F]AFA in cerebellum of rat pretreated with compound 7f; n=3; assay type: functional, organism-based
[23] = species: Rattus norvegicus; test: Regional uptake of [18F]-AFA in blood of rat pretreated with compound GBR-12935; n=3; assay type: functional, organism-based
How it was run: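 Male Sprague-Dawley rats, three per group, received blocker (2 mg/kg iv in saline) or saline only (controls) 10–15 min before about 20 µCi of tail-vein F-18 radioligand. Killed 60 min after tracer. Blood and brain regions weighed and gamma-counted. %ID/g was decay- and tail-corrected; mean ± SD.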

[24] = species: Rattus norvegicus; test: Regional uptake of [18F]AFA in hippocampus of rat pretreated with compound 7f; n=3; assay type: functional, organism-based

## CN(C)Cc1ccccc1Sc1ccc(CCCF)cc1N
[1]
  Specific binding: 0.84 %ID/g
[2]
  Specific binding: 0.98 %ID/g
[3]
  Specific binding: 0.45 %ID/g
[4]
  Specific binding: 0.58 %ID/g
[5]
  Specific binding: 0.74 %ID/g
[6]
  Specific binding: 0.88 %ID/g
[7]
  Specific binding: 0.77 %ID/g
[8]
  Specific binding: 0.87 %ID/g
[9]
  Specific binding: 0.32 %ID/g
[10]
  Specific binding: 1.02 %ID/g
[11]
  Specific binding: 0.64 %ID/g
[12]
  Specific binding: 0.66 %ID/g
[13]
  Specific binding: 0.84 %ID/g
[14]
  Specific binding: 0.84 %ID/g
[15]
  Specific binding: 0.72 %ID/g
[16]
  Specific binding: 0.34 %ID/g
[17]
  Specific binding: 0.57 %ID/g
[18]
  Specific binding: 0.85 %ID/g
[19]
  Specific binding (dimensionless ratio): 1.85
[20]
  Specific binding (dimensionless ratio): 2.4
[21]
  Uptake: 0.07 %ID/g
[22]
  Uptake: 0.08 %ID/g
[23]
  Uptake: 0.09 %ID/g
[24]
  Uptake: 0.08 %ID/g
